Experimental findings from ChEMBL document CHEMBL4130582, “Total Synthesis of Reniochalistatin E” (J Nat Prod, 2017) are described below.

Assay type in all cases: functional, cell-based
A short description of assay [1]: Cytotoxicity against human MM1R cells after 72 hrs by Alamar Blue assay. As to conditions: MM.1R. The method, boiled down:
(§1)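 Nonadherent cells in RPMI1640 + 10% FBS at 37 °C, 5% CO2. Compound from DMSO stock was diluted in media (31.6 nM to 200 μM) and plated in triplicate; cells (2000/well) were added afterwards. After 69 h, Alamar Blue was added for 3 h more; fluorescence read at ex 560/em 590 nm. Doxorubicin and etoposide served as positive controls. IC50 taken from ≥3 independent experiments.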
On the technique in general: Resazurin is reduced to fluorescent resorufin, in cell work by metabolically active cells.

In a further assay the test system is RPMI-8226. As to the kind of experiment: Cytotoxicity against human RPMI8226 cells after 72 hrs by Alamar Blue assay. As to conditions: RPMI-8226, 72 h. The method, boiled down: as §1
Another assay deals with A549. As to the kind of experiment: Cytotoxicity against human A549 cells after 72 hrs by Alamar Blue assay. Conditions: A549, 72 h. A digest of the protocol:
(§2)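 A549 or HeLa cells in RPMI1640 + 10% FBS at 37 °C, 5% CO2. Seeded 1500 cells/well and left to adhere 2−3 h, then given compound diluted from DMSO stock in media (31.6 nM to 200 μM), in triplicate. After 69 h, Alamar Blue was added for 3 h more; fluorescence read at ex 560/em 590 nm. Doxorubicin and etoposide served as positive controls, untreated wells as negative. IC50 taken from ≥3 independent experiments.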

Assay [2] is described as follows: Cytotoxicity against human MiaPaCa cells after 72 hrs by Alamar Blue assay. As to conditions: MIA PaCa-2, 72 h. A digest of the protocol: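 Mia PaCa-2 in DMEM + 10% FBS at 37 °C, 5% CO2. Seeded 1500 cells/well and left to adhere 2−3 h, then given compound diluted from DMSO stock in media (31.6 nM to 200 μM), in triplicate. After 69 h, Alamar Blue was added for 3 h more; fluorescence read at ex 560/em 590 nm. Doxorubicin and etoposide served as positive controls, untreated wells as negative. IC50 taken from ≥3 independent experiments.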

Another assay relates to HeLa. The assay can be described thus: Cytotoxicity against human HeLa cells after 72 hrs by Alamar Blue assay. A digest of the protocol:
as §2

In the next assay the test system is U-937. The assay can be described thus: Cytotoxicity against human U937 cells after 72 hrs by Alamar Blue assay. As to conditions: U-937, 72 h. A digest of the protocol:
as §1

Residues, ends and D or L forms follow the SMILES beside them. *: point of attachment. Boc = CC(C)(C)OC(=O)* Where only a bound is given, the exact number is not on record here.

For orientation: IC50 means the concentration that inhibits the measured activity by half. A high value points to weaker potency in that assay. As to `CC[C@H](C)[C@H](NC(=O)OC(C)(C)C)C(=O)N1CCC[C@H]1C(=O)N[C@@H](CC(C)C)C(=O)N[C@@H](Cc1c[nH]c2ccccc12)C(=O)N1CCC[C@H]1C(=O)N[C@H](C(=O)N[C@H](C(=O)N1CCC[C@H]1C(=O)OC)[C@@H](C)CC)C(C)C` (Boc-IPLWPVIP-OMe), the IC50 (in assay [1]; in the assay on RPMI-8226; with A549; in assay [2]; in the assay with HeLa; in the assay with U-937) was above 20 µM in each case.

For the molecule H-PVIPIPLW-OH, the IC50 in assay [1] is above 20 µM; with RPMI-8226, above 20 µM; in the assay with A549 it was above 20 µM; in assay [2] it was above 20 µM; in the assay on HeLa, above 20 µM; in the assay on U-937, 9.5 µM.

Take H-IPLWPVIP-OH: the half-inhibitory concentration (IC50) in assay [1] was above 20 µM; in the assay on RPMI-8226, 16.4 µM; in the assay with A549 it was above 20 µM; in assay [2] it was above 20 µM; in the assay with HeLa, 18.4 µM; in the assay with U-937, above 20 µM.

Take `CC[C@H](C)[C@@H]1NC(=O)[C@H](C(C)C)NC(=O)[C@@H]2CCCN2C(=O)[C@H](Cc2c[nH]c3ccccc23)NC(=O)[C@H](CC(C)C)NC(=O)[C@@H]2CCCN2C(=O)[C@H]([C@@H](C)CC)NC(=O)[C@@H]2CCCN2C1=O` (cyclo(IPIPLWPV)): the IC50 was above 11.2 µM in assay [1]; 4.5 µM in the assay on RPMI-8226; above 20 µM in the assay on A549; above 20 µM in assay [2]; 16.9 µM in the assay with HeLa; 12.4 µM with U-937.

Regarding `CC[C@H](C)[C@H](NC(=O)[C@@H](NC(=O)[C@@H]1CCCN1C(=O)OC(C)(C)C)C(C)C)C(=O)N1CCC[C@H]1C(=O)N[C@H](C(=O)N1CCC[C@H]1C(=O)N[C@@H](CC(C)C)C(=O)N[C@@H](Cc1c[nH]c2ccccc12)C(=O)OC)[C@@H](C)CC` (Boc-PVIPIPLW-OMe), the IC50 in assay [1] was above 20 µM; in the assay with RPMI-8226, above 20 µM; with A549, above 20 µM; in assay [2] it was 19.1 µM; in the assay on HeLa it was above 20 µM; in the assay on U-937 it was above 20 µM.
